Assay results as given in ChEMBL document CHEMBL1123704, “Synthesis of D-oxa tricyclic partial ergolines as dopamine agonists” (1987).

What was measured:
Assay type in all cases: functional
Rattus norvegicus [1] = test: Ability to lower the serum prolactin levels in comparison with that of pergolide was determined for the drug-treated rats at ip dose of 0.05 mg/kg; details: route intraperitoneal
Method in brief: (§1)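 Reserpinized male rats, test compound ip. Serum prolactin (ng/mL) was measured in control and treated groups, and the treated value was expressed as percent change from control. Means ± standard error for 10 rats, with significance versus control prolactin given as p.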

Rattus norvegicus [2] = test: Ability to induce contralateral rotational behavior in unilateral 6-hydroxydopamine nigrostriatal-lesioned rats and percent of rats turning was determined at intraperitoneal dosage of 1.0 mg/kg
Method in brief: (§2)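 Rats given unilateral 6-hydroxydopamine nigrostriatal lesions, then test compound ip. Contralateral rotation was scored as percent of rats turning and as turns in the first 15 min after turning began. Groups of 6–10 rats.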

Rattus norvegicus [3] = test: Ability to lower the serum prolactin levels in comparison with that of pergolide was determined for the control rats at ip dose of 0.05 mg/kg; details: route intraperitoneal; method in brief: as §1
Rattus norvegicus [4] = test: Ability to lower the serum prolactin levels in comparison with that of pergolide was determined for the control rats at ip dose of 0.005 mg/kg; details: route intraperitoneal; method in brief: as §1
Rattus norvegicus [5] = test: Ability to lower the serum prolactin levels in comparison with that of pergolide expressed as percent inhibition change at ip dose of 0.005 mg/kg; details: route intraperitoneal; method in brief: as §1
Rattus norvegicus [6] = test: Ability to lower the serum prolactin levels in comparison with that of pergolide expressed as percent inhibition change at ip dose of 0.01 mg/kg; details: route intraperitoneal; method in brief: as §1
Rattus norvegicus [7] = test: Ability to lower the serum prolactin levels in comparison with that of pergolide was determined for the drug-treated rats at ip dose of 0.01 mg/kg; details: route intraperitoneal; method in brief: as §1
Rattus norvegicus [8] = test: Ability to lower the serum prolactin levels in comparison with that of pergolide expressed as percent inhibition change at ip dose of 0.05 mg/kg; details: route intraperitoneal; method in brief: as §1
Rattus norvegicus [9] = test: Ability to lower the serum prolactin levels in comparison with that of pergolide was determined for the drug-treated rats at ip dose of 0.005 mg/kg; details: route intraperitoneal; method in brief: as §1
Rattus norvegicus [10] = test: Ability to induce contralateral rotational behavior in unilateral 6-hydroxydopamine nigrostriatal-lesioned rats and no. of turns was determined after 15 minutes of start at intraperitoneal dosage of 1.0 mg/kg; method in brief: as §2
Rattus norvegicus [11] = test: Ability to lower the serum prolactin levels in comparison with that of pergolide was determined for the control rats at ip dose of 0.01 mg/kg; details: route intraperitoneal; method in brief: as §1
Rattus norvegicus [12] = test: Ability to induce contralateral rotational behavior in unilateral 6-hydroxydopamine nigrostriatal-lesioned rats and percent of rats turning was determined at intraperitoneal dosage of 0.1 mg/kg; method in brief: as §2
Rattus norvegicus [13] = test: Ability to induce contralateral rotational behavior in unilateral 6-hydroxydopamine nigrostriatal-lesioned rats and no. of turns was determined after 15 minutes of start at intraperitoneal dosage of 0.1 mg/kg; method in brief: as §2
Rattus norvegicus [14] = test: Ability to lower the serum prolactin levels in comparison with that of pergolide was determined for the drug-treated rats at ip dose of 5.0 mg/kg; details: route intraperitoneal; method in brief: as §1
Rattus norvegicus [15] = test: Ability to lower the serum prolactin levels in comparison with that of pergolide expressed as percent inhibition change at ip dose of 5.0 mg/kg; details: route intraperitoneal; method in brief: as §1
Rattus norvegicus [16] = test: Ability to lower the serum prolactin levels in comparison with that of pergolide expressed as percent inhibition change at ip dose of 0.5 mg/kg; details: route intraperitoneal; method in brief: as §1
Rattus norvegicus [17] = test: Ability to lower the serum prolactin levels in comparison with that of pergolide was determined for the drug-treated rats at ip dose of 0.5 mg/kg; details: route intraperitoneal; method in brief: as §1
Rattus norvegicus [18] = test: Ability to lower the serum prolactin levels in comparison with that of pergolide was determined for the control rats at ip dose of 0.5 mg/kg; details: route intraperitoneal; method in brief: as §1
Rattus norvegicus [19] = test: Ability to lower the serum prolactin levels in comparison with that of pergolide expressed as percent inhibition change at ip dose of 0.1 mg/kg; details: route intraperitoneal; method in brief: as §1
Rattus norvegicus [20] = test: Ability to lower the serum prolactin levels in comparison with that of pergolide was determined for the drug-treated rats at ip dose of 0.1 mg/kg; details: route intraperitoneal; method in brief: as §1
Rattus norvegicus [21] = test: Ability to lower the serum prolactin levels in comparison with that of pergolide was determined for the control rats at ip dose of 0.1 mg/kg; details: route intraperitoneal; method in brief: as §1

SMILES	Prolactin treatment (Rattus norvegicus [1])	Rats turning (Rattus norvegicus [2])	Prolactin control (Rattus norvegicus [3])	Prolactin control (Rattus norvegicus [4])	Change (Rattus norvegicus [5])	Change (Rattus norvegicus [6])	Prolactin treatment (Rattus norvegicus [7])	Change (Rattus norvegicus [8])	Prolactin treatment (Rattus norvegicus [9])	Turns (Rattus norvegicus [10])	Prolactin control (Rattus norvegicus [11])	Of rats turning (Rattus norvegicus [2])	Of rats turning (Rattus norvegicus [12])	Turns (Rattus norvegicus [13])	Change (Rattus norvegicus [16])	Prolactin treatment (Rattus norvegicus [17])	also measured
CCCN1CCO[C@@H]2Cc3nc(N)ncc3C[C@H]21	13.8 ng/mL	80%	45.4 ng/mL	40.6 ng/mL	1%	-31%	33.7 ng/mL	-70%	41.2 ng/mL	33	52 ng/mL						
CCCN1C[C@H](CSC)C[C@@H]2c3cccc4[nH]cc(c34)C[C@H]21 [PERGOLIDE]	1.6 ng/mL		30.4 ng/mL	37.7 ng/mL	-91%			-95%	3.5 ng/mL	93		100%	83%	81			
CCCN1CCC[C@@H]2Cc3n[nH]cc3C[C@H]21 [QUINPIROLE]	12.3 ng/mL							-61%				100%	75%		-76%	7.7 ng/mL	Prolactin treatment (Rattus norvegicus [14]): 2.7 ng/mL; Change (Rattus norvegicus [15]): -91%; Turns/1st (Rattus norvegicus [13]): 67; Turns/1st (Rattus norvegicus [10]): 85
CCCN1CCO[C@@H]2Cc3n[nH]cc3C[C@H]21	27 ng/mL	100%	45.5 ng/mL			7%	62 ng/mL	-41%		52	58 ng/mL			35	-92%	3.6 ng/mL	Prolactin control (Rattus norvegicus [18]): 46.8 ng/mL; Change (Rattus norvegicus [19]): -35%; Prolactin treatment (Rattus norvegicus [20]): 30.2 ng/mL; Rats turning (Rattus norvegicus [12]): 60%; Prolactin control (Rattus norvegicus [21]): 46.8 ng/mL
CCCN1CCO[C@@H]2Cc3nc(N)sc3C[C@H]21	20.2 ng/mL	80%	41.5 ng/mL			-20%	48.9 ng/mL	-51%		95	40.6 ng/mL						
